CRFBP-R2 agonist: agonists of CRF-BP/CRF-R2 complex, primary screen, cell-based, HEK293, calcium dye fluorescence, uHTS; calcium dye fluorescence (FLIPR); percent of saturating CRF peptide response; activation, % at 13.2 µM; 350,000 compounds, 0.46% hits; AID 588473, 2011;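 active = activation of at least 50%, plus an integration ratio under a set limit after plate pattern correction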;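 also: plate controls were neutral control wells without compound for no effect and CRF at EC100 for full effect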
TAAR1 antagonist: human TAAR1 antagonists, primary screen, Fluo-8 calcium fluorescence, CHO RD-HGA16 cells; antagonist; 360,000 compounds, 1.5% hits; AID 624466, 2012; inhibition, % at 3 µM;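 active = inhibition above a per-plate cutoff, the mean inhibition of test compounds on that plate plus 3 SD, cut at about 49% in these data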;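 also: 0% = DMSO plus EC80 beta-PEA response and 100% = DMSO alone without agonist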
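Test system – hTAAR1-expressing CHO RD-HGA16 cells, Gα16-coupled · Also added – β-PEA at EC80 concentration, post-compound challenge · Compound – 3 µM, single point · Incubation – dye loading 75 min at 37 °C, then 30 min room temperature · Measured by – Fluo-8 intracellular calcium dye fluorescence, real-time kinetic reads · Benchmarks – vehicle and agonist controls · Replicates – singlicate, one well per test compound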
ANO1 activ: TMEM16A chloride channel activators or potentiators, primary screen, cell-based, HTS. 340,000 compounds, 0.3% hits. HEK293 TMEM16A/YFP-H148Q/I152L, iodide quench fluorescence; stronger effect = lower value. B-score at 10 µM. Anoctamin-1 (Mus musculus), Q8BHY3;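 active = fluorescence-ratio B-score plate-corrected deviation score at least 3 library SD below zero, with starting fluorescence score within 5 deviations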;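 also: channel opened by trigger with iodide after compound preincubation; score built on the fluorescence ratio of max minus min over baseline; more negative score means more quench and so TMEM16A activation or potentiation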
CRFBP-R2 block: antagonists of CRF-BP/CRF-R2 complex, primary screen, cell-based, HEK293, calcium dye fluorescence, uHTS; CRF-induced calcium fluorescence; inhibition, % at 11.8 µM; 350,000 compounds, 0.59% hits;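 active = inhibition of the ligand-induced calcium signal above about 50% at the single tested concentration, limit read from the data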
TAAR1 agonist: human TAAR1 agonists, primary screen, Fluo-8 calcium fluorescence, CHO RD-HGA16 cells; Trace amine-associated receptor 1 (Homo sapiens), Q96RJ0; vehicle wells 0%, saturating PEA agonist 100%; activation, % at 3 µM; 360,000 compounds, 0.99% hits; AID 624467, 2012;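 active = activation above the mean activation of all test compounds in the run plus 3 SD, cut at about 38% in these data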
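Repeats: no replicates (n 1) | Material: CHO-derived RD-HGA16 cells with stable Gα16 and human TAAR1 | Technique: Kinetic Fluo-8 calcium fluorescence | Schedule: 17-24 h seeding, 75 min 37 °C dye, 30 min RT | Evaluation: % activation from peak over basal fluorescence ratio, DMSO-to-PEA scaled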
TMEM16A inh: TMEM16A chloride channel inhibitors, primary screen, cell-based, HTS. 310,000 compounds, 1.2% hits. HEK293 TMEM16A/YFP iodide influx fluorescence, ionomycin. normalized B-score (activity score, 25-100; higher = stronger inhibition) at 10 µM. Anoctamin-1 (Mus musculus), Q8BHY3;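 active = ratio plate-corrected score three or more library SD toward inhibition, starting fluorescence score within five deviations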;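 also: score derived from kinetic fluorescence span divided by baseline fluorescence per well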
TAAR1 nonsel count: nonselective antagonists in TAAR1 counter-screen cells, counter-screen for hTAAR1 antagonist project, cell-based, fluorescence, calcium; 2,400 compounds, 77% hits; shares compounds with TAAR1 antagonist; counterscreen cell line, antagonist mode; inhibition, % at 3 µM; in the data active = inhibition above about 22%;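 also: CHO-Ga16 host cells stimulated with ATP at an EC80 level; 0% = agonist EC80 plus vehicle and 100% = vehicle without agonist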
TAAR1 antag conf: human TAAR1 antagonists, retest of hits, confirmation, cell-based, fluorescence; shares compounds with TAAR1 antagonist; TAAR1-expressing cells, fluorescence antagonist read-out; inhibition, % at 3 µM; 2,400 compounds, 40% hits; AID 651785, 2012; in the data active = inhibition above about 49%;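 also: CHO-Ga16 host cells challenged with agonist PEA near its EC80; 0% = agonist at EC80 plus vehicle and 100% = vehicle with no agonist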
Ga16 nonsel ag: calcium activation in Ga16-expressing cells, counter-screen for TAAR1 antagonist project, cell-based, fluorescence; shares compounds with TAAR1 antagonist; agonist counterscreen; activation, % at 3 µM; 2,400 compounds, 18% hits; AID 651953, 2012; in the data active = activation above about 12%;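 also: 0% = vehicle wells and 100% = saturating stimulus response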
TAAR1 ag count: TAAR1 activation by candidate antagonists – cell-based, fluorescence, counter-screen for TAAR1 antagonist project | shares compounds with TAAR1 antagonist | hTAAR1 cell line, agonist mode | activation, % at 3 µM | 2,400 compounds, 2% hits; in the data active = activation above about 37%;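 also: CHO cells stably expressing TAAR1 with calcium dye readout; 0% = DMSO vehicle and 100% = full agonist response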
An asterisk follows results filed as active; i = inactive; / = no result given. A selection: hits, their analogues and other compounds. The true share with any hit is near 3.9%.

SMILES	CRFBP-R2 agonist	TAAR1 antagonist	ANO1 activ	CRFBP-R2 block	TAAR1 agonist	TMEM16A inh	TAAR1 nonsel count	TAAR1 antag conf	Ga16 nonsel ag	TAAR1 ag count
Cc1ccc(C)c(OCCC(=O)OCC(=O)NCCNC(=O)COC(=O)CCOc2cc(C)ccc2C)c1	-1	87*	i	6	20	i	48*	68*	16*	18
Cc1cc(=O)[nH]c(N=N/C(=N/Nc2ccc(O)cc2)c2ccccc2)n1	-1	-8	i	-15	8	i	/	/	/	/
Cc1cccc2cc(C3CC(c4cccs4)=NN3S(C)(=O)=O)c(Cl)nc12 (stereo unspecified)	2	83*	i	3	3	i	5	35	1	10
COc1cc(SC)ccc1C(=O)Nc1ccccc1C#N	0	50*	i	-23	25	i	9	16	0	0
COC(=O)c1cc2c(c3c4cc(C)ccc4n(C(=O)c4ccccc4)c13)C(=O)N(Cc1ccccc1)C2	/	67*	/	/	8	/	29*	56*	7	5
CC(C)(C)c1ccc(CNc2ccc([N+](=O)[O-])cn2)cc1	0	68*	i	-17	1	i	14	39	12*	16
COc1ccc(-n2cc(C(=O)c3cc(Cl)ccc3O)cc(C#N)c2=O)cc1	1	4	i	13	8	i	/	/	/	/
O=C(Cc1ccccc1)Oc1coc(CSc2ncccn2)cc1=O	-1	-6	i	-7	1	i	/	/	/	/
Cc1ccc(S(=O)(=O)N(CC(=O)NCCC2=CCCCC2)Cc2ccccc2F)cc1	3	73*	i	-28	23	25*	14	24	9	12
CCCN1CCN(C(=S)Nc2ccccc2C(F)(F)F)CC1	-1	1	i	14	3	i	/	/	/	/
O=C(Nc1ccc(N2CCN(C(=O)c3ccco3)CC2)c(Cl)c1)c1cc2ccccc2o1	-1	84*	i	25	16	i	41*	67*	10	10
COc1ccc(-c2cc(C(=O)NCc3ccco3)c3ccccc3n2)cc1	0	49*	i	4	9	i	19	31	5	-1
CCOc1ccc(NC(=O)COC(=O)c2ncc(Cl)c(Cl)c2Cl)cc1	2	-14	i	-10	0	i	/	/	/	/
CC(C)c1ccc(-c2nn(-c3ccccc3)cc2C(=O)NCC2CCCO2)cc1 (stereo unspecified)	7	88*	i	-36	32	i	18	34	3	0
CCC1Oc2ccc(C)cc2N(CC(=O)NCC2COc3ccccc3O2)C1=O (stereo unspecified)	0	67*	i	-4	5	i	24*	49*	8	10
Cc1ccc(NC(=O)c2cc(C(C)(C)C)nn2Cc2ccccc2)cc1	2	61*	i	-13	6	i	24*	42	5	1

Source: PubChem BioAssay
